Screening data as filed in PubChem.
Most compounds without a hit are left out; they make up all but 3.7% or so of the library.
NCF1 inh – p47phox/p22phox peptide binding inhibitors, primary screen, biochemical, uHTS, NADPH oxidase regulatory subunit; 220,000 compounds, 0.53% hits; fluorescence polarization, 2 h; inhibition, % at 24.7 µM; Neutrophil cytosol factor 1 (Homo sapiens), P14598
eIF4E 4G PPI – eIF4E–eIF4G protein interaction inhibitors, primary screen, biochemical, uHTS, TR-FRET, eIF4GI fragment. Eukaryotic translation initiation factor 4E (Mus musculus) + Eukaryotic translation …. TR-FRET eIF4E-eIF4GI(517-606) binding, 2 h. inhibition, % at 21.7 µM. 220,000 compounds, 0.37% hits. AID 782, 2007
Target sequence (P63073 whole entry, looked up, the tested form may be a part): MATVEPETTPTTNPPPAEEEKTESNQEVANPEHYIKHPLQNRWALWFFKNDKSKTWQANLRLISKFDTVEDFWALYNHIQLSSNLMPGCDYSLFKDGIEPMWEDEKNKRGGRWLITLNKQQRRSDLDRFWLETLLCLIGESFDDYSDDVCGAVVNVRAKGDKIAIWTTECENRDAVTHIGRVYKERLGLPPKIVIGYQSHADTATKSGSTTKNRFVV
Target sequence (Q04637 whole entry, looked up, the tested form may be a part): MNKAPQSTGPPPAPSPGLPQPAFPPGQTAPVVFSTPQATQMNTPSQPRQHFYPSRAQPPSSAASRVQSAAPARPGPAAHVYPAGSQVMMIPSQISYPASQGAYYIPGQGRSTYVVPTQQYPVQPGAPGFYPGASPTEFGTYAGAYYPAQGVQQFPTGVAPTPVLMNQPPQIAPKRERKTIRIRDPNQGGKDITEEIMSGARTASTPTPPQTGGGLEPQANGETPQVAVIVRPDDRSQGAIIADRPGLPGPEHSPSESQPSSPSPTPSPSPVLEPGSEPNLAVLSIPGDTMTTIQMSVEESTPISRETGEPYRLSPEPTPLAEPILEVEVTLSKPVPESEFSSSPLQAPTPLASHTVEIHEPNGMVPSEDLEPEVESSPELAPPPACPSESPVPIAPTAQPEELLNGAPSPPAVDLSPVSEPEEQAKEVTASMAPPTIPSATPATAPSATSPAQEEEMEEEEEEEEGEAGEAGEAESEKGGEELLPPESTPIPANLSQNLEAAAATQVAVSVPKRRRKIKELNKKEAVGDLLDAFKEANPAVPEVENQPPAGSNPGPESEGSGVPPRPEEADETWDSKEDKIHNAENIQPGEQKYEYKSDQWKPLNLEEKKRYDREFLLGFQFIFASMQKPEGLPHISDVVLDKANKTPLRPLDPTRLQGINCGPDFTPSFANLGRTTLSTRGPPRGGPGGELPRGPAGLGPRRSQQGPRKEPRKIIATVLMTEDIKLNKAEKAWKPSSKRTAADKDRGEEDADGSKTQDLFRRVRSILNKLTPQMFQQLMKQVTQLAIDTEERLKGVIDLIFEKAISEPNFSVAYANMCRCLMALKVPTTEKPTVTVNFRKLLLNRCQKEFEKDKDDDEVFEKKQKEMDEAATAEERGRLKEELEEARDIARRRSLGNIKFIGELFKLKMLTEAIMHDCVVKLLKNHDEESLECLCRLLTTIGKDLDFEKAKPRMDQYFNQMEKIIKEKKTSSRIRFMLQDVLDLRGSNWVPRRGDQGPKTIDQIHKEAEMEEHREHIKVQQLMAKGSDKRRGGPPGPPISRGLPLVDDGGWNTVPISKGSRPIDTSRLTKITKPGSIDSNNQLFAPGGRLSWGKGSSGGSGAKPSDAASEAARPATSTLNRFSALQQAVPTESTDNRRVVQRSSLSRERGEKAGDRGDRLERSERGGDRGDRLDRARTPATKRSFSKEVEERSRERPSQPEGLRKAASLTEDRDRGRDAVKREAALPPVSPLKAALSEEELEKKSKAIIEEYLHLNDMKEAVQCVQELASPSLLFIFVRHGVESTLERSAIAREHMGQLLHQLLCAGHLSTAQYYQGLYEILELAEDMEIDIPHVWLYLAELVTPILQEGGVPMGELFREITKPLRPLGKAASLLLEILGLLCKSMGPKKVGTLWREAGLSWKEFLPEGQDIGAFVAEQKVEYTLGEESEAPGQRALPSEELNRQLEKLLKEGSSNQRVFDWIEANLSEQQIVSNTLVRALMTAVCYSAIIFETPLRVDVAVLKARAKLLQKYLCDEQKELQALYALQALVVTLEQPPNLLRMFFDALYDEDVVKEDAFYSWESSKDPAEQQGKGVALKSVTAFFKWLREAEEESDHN
14-3-3 Bad PPI – inhibitors of 14-3-3 zeta/Bad binding, primary screen, biochemical, TR-FRET, bovine 14-3-3 zeta | 14-3-3 protein zeta/delta (Bos taurus), P63103 | TR-FRET 14-3-3zeta/Dy647-pBad peptide displacement, 1 h | inhibition, % at 21.7 µM | 220,000 compounds, 0.71% hits;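 active = inhibition above about 70%, limit read from the data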
WT yeast gro inh – growth inhibition of WT strain, primary screen, mitochondrial fusion inhibitor project, WT and mutant strains, chemical genetic | mitochondrial fusion phenotypic screen | inhibition, % at 10 µM | 190,000 compounds, 2.1% hits; in the data active = inhibition above about 58%; tested in S. cerevisiae
RBBP9 inh – human RBBP9 inhibitors, primary screen, biochemical, fluorescence polarization, FP-Rh probe, HTS; inhibition, % at 7.94 µM; 220,000 compounds, 0.2% hits; recombinant RBBP9; AID 1515, 2009;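 active = inhibition above the campaign mean of all tested compounds plus 3 SD, cut at about 14% in these data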
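Measured by: FP readout at 525/598 nm; material: recombinant human RBBP9; also added: Serine-hydrolase probe FP-Rh, 375 nM pre-mixing; medium: Tris buffer pH 8.0, NaCl, Pluronic; replication: one well per compound; doses: one concentration, 7.94 µM nominal, 0.794% DMSO; timing: preincubation 30 min plus labeling 45 min at 25 °C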
EBV gp42 block – Epstein-Barr virus gp42 inhibitors, primary screen, biochemical, uHTS, fluorescence polarization; Glycoprotein 42 (Epstein-Barr virus (strain AG876)), Q1HVG2; Fluorescence polarization binding assay, mP read-out; inhibition, % (tested at 21.74 µM); 220,000 compounds, 0.42% hits; AID 1085, 2008; in the data active = inhibition above about 50%
RBBP9 confirm – human RBBP9 inhibitors, retest, confirmation, biochemical, fluorescence polarization, FP-Rh probe, triplicate; shares compounds with RBBP9 inh; recombinant RBBP9; inhibition, % at 7.94 µM; 410 compounds, 36% hits; AID 1537, 2009;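 active = inhibition above the hit cutoff derived for the primary screen, cut at about 15% in these data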
A number is an active result; n = inactive; x = not tested or not shown; + = active, no number; ! = not confirmed by another sample; [ ] = another dose, or the depositor's remark.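 Rule for the calls, unless noted: active = inhibition above about 30% (limit read from the data); inactive = the rest.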

SMILES	NCF1 inh	eIF4E 4G PPI	14-3-3 Bad PPI	WT yeast gro inh	RBBP9 inh	EBV gp42 block	others
Cc1onc(-c2ccccc2)c1C(=O)NC(=S)NNC(=O)c1cc(-c2ccc(F)cc2)n[nH]1	n	n	n	x	n	n
O=C(O)/C=C/C(=O)NC1CC1	n	n	n	n	n	n
COc1ccc(C(=O)N2CCN(S(=O)(=O)c3ccc(C)cc3)CC2)cc1S(=O)(=O)N1CCOCC1	n	62	n	x	n	n
OC(C#CCN1CCCC1)(c1ccccc1)c1cccnc1 (configuration not stated)	n	n	n	x	n	n
COc1ccc(N=Nc2nc3ccc(Br)cc3n2C)cc1	n	n	n	n	n	51
CCOc1ccc(-c2[nH]ncc2Oc2ccccc2OCC)c(O)c1	n	n	n	65	n	n
c1ccc2[nH]c(-c3ccnc4ccccc34)nc2c1	+!	49![fluorescence artefact?]	n	n	n	n
O=C1c2ccccc2C(=O)N1/N=C/c1ccc(O)c(O)c1O	n	98	n	x	20	n	RBBP9 confirm=45
Cc1cc(C)n(-c2ccc(C(=O)OCC(=O)NCc3ccc(F)cc3)cc2)n1	n	n	n	n	n	n
O=C(O)c1ccc2c(c1)[C@@H]1C=CC[C@@H]1[C@H](c1ccccn1)N2	x	x	x	x	n	x
CCN1CCN(c2ccc(NC(=O)c3ccc4c(c3)[nH]c(=O)n4Cc3ccc(F)cc3)cc2)CC1	n	n	n	n	n	n
COc1cc(/C=C/C(=O)O)cc(S(=O)(=O)Nc2ccc3nc(SC)sc3c2)c1OC	n	n	n	n	n	n
O=C(COc1ccc(Nc2ccccc2)cc1)OCC(=O)N1CCCCC1	n	n	n	x	n	n
C=CCn1c(C)cc(C(=O)COC(=O)[C@@H](NC(=O)c2ccccc2Cl)C(C)C)c1C	n	n	n	n	n	n
Fc1ccc(-c2csc3ncnc(Nc4ccc(N5CCOCC5)cc4)c23)cc1	n	n	n	n	n	n
O=[N+]([O-])c1ccccc1C1Nc2cccc3cccc(c23)N1	n	n	n	n	32	n	RBBP9 confirm=27
Cn1c(Cc2nc(-c3cnccn3)no2)nnc1SCC(=O)Nc1ccccc1	n	n	n	x	n	n
S=c1[nH]nc(Cn2cnc3ccccc32)n1-c1ccccc1Cl	n	n	n	x	n	n
CCc1ccc(OCC(=O)O/N=C(\N)c2cccnc2)cc1	n	n	n	x	15	n	RBBP9 confirm=n
Cc1nc(Cl)nc(N(C)c2ccccc2)c1[N+](=O)[O-]	n	n	n	x	n	n
CCC(C)c1ccc(NC(=S)NC(C)C2CCCO2)cc1 (configuration not stated)	x	n	n	66.1	n	n
COc1cc(-c2ccc(Nc3ccccc3C(=O)O)c(OC)c2)ccc1Nc1ccccc1C(=O)O	n	78	97	x	24	69	RBBP9 confirm=46
O=C(COC(=O)/C=C/c1cccs1)Nc1nc(-c2cccc(Br)c2)cs1	n	n	n	x	17	n	RBBP9 confirm=27
Cc1cc(C)cc(-n2c(SC(C)C(=O)NCc3ccc4c(c3)OCO4)nc3ccccc3c2=O)c1 (configuration not stated)	n	n	n	n	21	n	RBBP9 confirm=n
N#Cc1cnc(NOCc2ccc(Cl)cc2)nc1	n	n	n	n	n	n
SMILES	NCF1 inh	eIF4E 4G PPI	14-3-3 Bad PPI	WT yeast gro inh	RBBP9 inh	EBV gp42 block	others
CC(C)(C)c1ccc(-c2nc(-c3ccncc3)no2)cc1	n	n	n	62.2	n	n
Cc1ccc(N=Nc2c(O)c3ccccc3[nH]c2=O)c(S(=O)(=O)N(C)C)c1	n	n	n	x	n	n
C=CCN(CC=C)Cc1c(O)ccc2c1oc(=O)c1ccccc12	x	x	x	x	25	x	RBBP9 confirm=n
CCCC(=O)C1=C(O)C(c2cccc(Oc3ccccc3)c2)CCC1=O (configuration not stated)	n	n	n	66.5	n	n
CCc1ccc(NSc2ccccc2[N+](=O)[O-])cc1	n	n	n	80	16	n	RBBP9 confirm=n
COc1ccc(CNC(=O)C(c2ccc(C)cc2)N(Cc2cccs2)C(=O)c2ccc3c(c2)OCCO3)cc1 (configuration not stated)	n	n	n	n	n	n
CCC(C)(C)NC(=O)/C=C/c1cccs1	n	n	n	n	18	n	RBBP9 confirm=n
O=c1c2ccccc2nc2c3ccccc3c(Cl)nn12	n	n	n	n	n	n
COc1cccc(CNc2ccc(N3CCCCC3)cc2)c1OC	n	n	n	n	14	n	RBBP9 confirm=17
O=C1CC(c2ccc(O)cc2)Oc2cc(O)cc(O)c21 (configuration not stated)	n	n	n	n	n	n
Cc1ccc(/C=C2\SC(=S)N(/N=C/c3cc([N+](=O)[O-])ccc3O)C2=O)o1	n	n	n	n	15	n	RBBP9 confirm=23
S=C(Nc1ccc(Oc2ccccc2)cc1)NC1CCCCC1	n	n	n	61	n	n
COc1ccc(/C(C)=N/Nc2nc3ccccc3n3cnnc23)cc1OC	n	n	n	x	n	n
CCCN(CC#CC(O)(c1ccccc1)c1cccnc1)CCC (configuration not stated)	n	n	n	n	22	n	RBBP9 confirm=n
Cc1ccc(CN2CCN(/N=C/c3ccc(C(F)(F)F)cc3)CC2)c(C)c1	n	n	n	64.0	n	n
COC(=O)c1ccccc1NC(=O)COC(=O)C1CCCCC1	n	n	n	x	n	n
COC(=O)c1cc(NC(=S)N2CCN(C(=O)C3CCCO3)CC2)cc(C(=O)OC)c1 (configuration not stated)	x	n	n	n	21	n	RBBP9 confirm=n
CC(C)c1ccc2oc(-c3cc(N)ccc3O)nc2c1	n	n	n	68	n	n
CC(C)c1nc2c(c(=O)c3ccccc3n2C)c(=O)n1CCc1ccccc1	n	n	n	x	n	n
Oc1ccc(-c2csc(Nc3ncccn3)n2)cc1O	n	n	n	n	20	n	RBBP9 confirm=40
